# Measured values as given in ChEMBL document CHEMBL5058577, “EUbOPEN Chemogenomics Library 2 (Multiplex)” (2022).
# Test system: U2OS
# Test: Multiplex assay against U2OS
# Type: toxicity, cell-based
# Conditions: human
# Method in brief: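 Compound was added to live cells that had been stained at seeding with Hoechst33342, BioTracker Green Microtubule Cytoskeleton Dye, MitoTracker Red and Annexin V Alexa Fluor 680, and imaging followed on a CQ1 microscope at 37°C and 5% CO2. CellPathfinder machine-learning gating divided cells into Hoechst high-intensity objects or normal cells, normal cells into healthy, pyknosed or fragmented nuclei, and pyknosed cells into mitotic or apoptotic. Tubulin, mitochondrial-mass and membrane-permeability phenotypes are per cents of healthy-nucleus cells.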
# [1] = 12 h, 1 µM, compound concentration 1 uM, replicate 1
# [2] = 12 h, 1 µM, compound concentration 1 uM, replicate 2
# [3] = 12 h, 10 µM, compound concentration 10 uM, replicate 1
# [4] = 12 h, 10 µM, compound concentration 10 uM, replicate 2
# [5] = 24 h, 1 µM, compound concentration 1 uM, replicate 1
# [6] = 24 h, 1 µM, compound concentration 1 uM, replicate 2
# [7] = 24 h, 10 µM, compound concentration 10 uM, replicate 1
# [8] = 24 h, 10 µM, compound concentration 10 uM, replicate 2
# [9] = 48 h, 1 µM, compound concentration 1 uM, replicate 1
# [10] = 48 h, 1 µM, compound concentration 1 uM, replicate 2
# [11] = 48 h, 10 µM, compound concentration 10 uM, replicate 1
# [12] = 48 h, 10 µM, compound concentration 10 uM, replicate 2
compound,measurement,setting,value
Cc1onc(-c2ccccc2Cl)c1C(=O)N(C)c1ccc(Cl)cc1,Population Apoptotic (%),[1],82%
same,Population Fragmented Nuclei (%),[1],26%
same,Population Healthy Nuclei (%),[1],67%
same,Population Hoechst High Intensity Objects (%),[1],0%
same,Population Membrane Permeable-Phenotype (%),[1],3%
same,Population Mitochondria Different-Phenotype (%),[1],2%
same,Population Mitotic Cells (%),[1],17%
same,Population Normal (%),[1],99%
same,Population Pyknosed Nuclei (%),[1],6%
same,Population Tubulin-Different-Phenotype (%),[1],1%
same,Total Cell Count,[1],277
same,Population Apoptotic (%),[2],78%
same,Population Fragmented Nuclei (%),[2],10%
same,Population Healthy Nuclei (%),[2],79%
same,Population Hoechst High Intensity Objects (%),[2],1%
same,Population Membrane Permeable-Phenotype (%),[2],4%
same,Population Mitochondria Different-Phenotype (%),[2],1%
same,Population Mitotic Cells (%),[2],21%
same,Population Normal (%),[2],98%
same,Population Pyknosed Nuclei (%),[2],10%
same,Population Tubulin-Different-Phenotype (%),[2],3%
same,Total Cell Count,[2],136
same,Population Apoptotic (%),[3],79%
same,Population Fragmented Nuclei (%),[3],28%
same,Population Healthy Nuclei (%),[3],58%
same,Population Hoechst High Intensity Objects (%),[3],4%
same,Population Membrane Permeable-Phenotype (%),[3],12%
same,Population Mitochondria Different-Phenotype (%),[3],5%
same,Population Mitotic Cells (%),[3],20%
same,Population Normal (%),[3],95%
same,Population Pyknosed Nuclei (%),[3],12%
same,Population Tubulin-Different-Phenotype (%),[3],5%
same,Total Cell Count,[3],244
same,Population Apoptotic (%),[4],77%
same,Population Fragmented Nuclei (%),[4],24%
same,Population Healthy Nuclei (%),[4],56%
same,Population Hoechst High Intensity Objects (%),[4],0%
same,Population Membrane Permeable-Phenotype (%),[4],7%
same,Population Mitochondria Different-Phenotype (%),[4],6%
same,Population Mitotic Cells (%),[4],22%
same,Population Normal (%),[4],99%
same,Population Pyknosed Nuclei (%),[4],19%
same,Population Tubulin-Different-Phenotype (%),[4],4%
same,Total Cell Count,[4],113
same,Population Apoptotic (%),[5],100%
same,Population Fragmented Nuclei (%),[5],23%
same,Population Healthy Nuclei (%),[5],70%
same,Population Hoechst High Intensity Objects (%),[5],0%
same,Population Membrane Permeable-Phenotype (%),[5],2%
same,Population Mitochondria Different-Phenotype (%),[5],2%
same,Population Mitotic Cells (%),[5],0%
same,Population Normal (%),[5],99%
same,Population Pyknosed Nuclei (%),[5],5%
same,Population Tubulin-Different-Phenotype (%),[5],0%
same,Total Cell Count,[5],328
same,Population Apoptotic (%),[6],83%
same,Population Fragmented Nuclei (%),[6],11%
same,Population Healthy Nuclei (%),[6],81%
same,Population Hoechst High Intensity Objects (%),[6],1%
same,Population Membrane Permeable-Phenotype (%),[6],4%
same,Population Mitochondria Different-Phenotype (%),[6],5%
same,Population Mitotic Cells (%),[6],16%
same,Population Normal (%),[6],98%
same,Population Pyknosed Nuclei (%),[6],7%
same,Population Tubulin-Different-Phenotype (%),[6],2%
same,Total Cell Count,[6],168
same,Population Apoptotic (%),[7],72%
same,Population Fragmented Nuclei (%),[7],26%
same,Population Healthy Nuclei (%),[7],62%
same,Population Hoechst High Intensity Objects (%),[7],3%
same,Population Membrane Permeable-Phenotype (%),[7],11%
same,Population Mitochondria Different-Phenotype (%),[7],6%
same,Population Mitotic Cells (%),[7],27%
same,Population Normal (%),[7],96%
same,Population Pyknosed Nuclei (%),[7],11%
same,Population Tubulin-Different-Phenotype (%),[7],4%
same,Total Cell Count,[7],299
same,Population Apoptotic (%),[8],64%
same,Population Fragmented Nuclei (%),[8],20%
same,Population Healthy Nuclei (%),[8],66%
same,Population Membrane Permeable-Phenotype (%),[8],8%
same,Population Mitochondria Different-Phenotype (%),[8],7%
same,Population Mitotic Cells (%),[8],35%
same,Population Pyknosed Nuclei (%),[8],13%
same,Population Tubulin-Different-Phenotype (%),[8],7%
same,Total Cell Count,[8],129
same,Population Apoptotic (%),[9],87%
same,Population Fragmented Nuclei (%),[9],16%
same,Population Healthy Nuclei (%),[9],75%
same,Population Hoechst High Intensity Objects (%),[9],2%
same,Population Membrane Permeable-Phenotype (%),[9],4%
same,Population Mitochondria Different-Phenotype (%),[9],3%
same,Population Mitotic Cells (%),[9],12%
same,Population Normal (%),[9],97%
same,Population Pyknosed Nuclei (%),[9],7%
same,Population Tubulin-Different-Phenotype (%),[9],2%
same,Total Cell Count,[9],450
same,Population Apoptotic (%),[10],89%
same,Population Fragmented Nuclei (%),[10],12%
same,Population Hoechst High Intensity Objects (%),[10],1%
same,Population Membrane Permeable-Phenotype (%),[10],1%
same,Population Mitochondria Different-Phenotype (%),[10],2%
same,Population Mitotic Cells (%),[10],10%
same,Population Normal (%),[10],98%
same,Population Pyknosed Nuclei (%),[10],11%
same,Population Tubulin-Different-Phenotype (%),[10],1%
same,Total Cell Count,[10],252
same,Population Apoptotic (%),[11],69%
same,Population Fragmented Nuclei (%),[11],22%
same,Population Healthy Nuclei (%),[11],67%
same,Population Hoechst High Intensity Objects (%),[11],3%
same,Population Membrane Permeable-Phenotype (%),[11],10%
same,Population Mitochondria Different-Phenotype (%),[11],5%
same,Population Mitotic Cells (%),[11],30%
same,Population Normal (%),[11],96%
same,Population Pyknosed Nuclei (%),[11],9%
same,Population Tubulin-Different-Phenotype (%),[11],4%
same,Total Cell Count,[11],413
same,Population Apoptotic (%),[12],90%
same,Population Fragmented Nuclei (%),[12],23%
same,Population Healthy Nuclei (%),[12],65%
same,Population Hoechst High Intensity Objects (%),[12],2%
same,Population Membrane Permeable-Phenotype (%),[12],9%
same,Population Mitotic Cells (%),[12],10%
same,Population Normal (%),[12],97%
same,Population Pyknosed Nuclei (%),[12],11%
same,Population Tubulin-Different-Phenotype (%),[12],3%
same,Total Cell Count,[12],182
